In the library only some 2.3% were active in any assay of this set; here they are far more common.
Apaf1 inhib: inhibitors of human Apaf-1 apoptosome. O14727. reconstituted apoptosome caspase-3 activity, DEVD-Rh110 fluorescence. inhibition, % at 20 µM. 330,000 tested, 0.71% active. AID 489030; active = inhibition of at least 40% at 20 µM
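Assay system: Apoptosome proteins | Medium: pH 7.5 Hepes buffer with CHAPS, BSA, DTT | Also added: Cytochrome c and DEVD-Rh110 substrate | Times: 30 min plus 50 min, RT | Detection: Rhodamine 110 fluorescence at Ex 480/Em 540 nm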
TDP2 inh: blocks human TDP2 phosphodiesterase activity; inhibition, % at 12.8 µM; O95551; AID 720702; 370,000 tested, 0.34% active; recombinant TDP2, T5PNP hydrolysis, p-nitrophenol absorbance 415 nm;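 active = inhibition above the mean of all tested compounds plus 3 SD, set per campaign, cut at about 25% in these data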
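Test system: human TDP2 enzyme; Input: 120 nM TDP2 per well; Buffer or medium: Mg2+-containing Tris-HCl buffer, pH 7.5; Reagent: 5 mM T5PNP; Dosing: 12.8 µM single point, 1% DMSO; Incubation: reaction 2 h, 37 °C; Detection: p-Nitrophenol epi absorbance; Read-out: % inhibition relative to enzyme-containing and enzyme-free wells; Replicates: single well per compound.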
PAFAH1B2 FP inh: inhibitors of human PAFAH1B2 | inhibition, % at 3.39 µM | 340,000 tested, 1.2% active | AID 492953 | P68402 | recombinant PAFAH1B2, FP-rhodamine activity probe, fluorescence polarization;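 active = inhibition above the mean of all tested compounds plus 3 SD, cut at about 24% in these data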
Target sequence (P68402 whole entry, looked up): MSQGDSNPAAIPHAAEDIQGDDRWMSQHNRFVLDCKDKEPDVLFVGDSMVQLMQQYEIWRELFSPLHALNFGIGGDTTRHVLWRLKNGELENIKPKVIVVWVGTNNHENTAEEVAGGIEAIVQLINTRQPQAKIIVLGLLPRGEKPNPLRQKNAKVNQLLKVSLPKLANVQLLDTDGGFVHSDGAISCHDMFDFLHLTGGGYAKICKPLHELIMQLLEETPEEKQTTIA
PAFAH1B3 FP inh: blocks human PAF acetylhydrolase 1B catalytic subunit 3; AID 492972; inhibition, % at 3.39 µM; recombinant PAFAH1B3, FP-rhodamine probe, fluorescence polarization; 340,000 tested, 0.28% active; Q15102;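 active = inhibition above the screen-wide average of all tested compounds plus 3 SD, cut at about 25% in these data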
Target sequence (Q15102 whole entry, looked up): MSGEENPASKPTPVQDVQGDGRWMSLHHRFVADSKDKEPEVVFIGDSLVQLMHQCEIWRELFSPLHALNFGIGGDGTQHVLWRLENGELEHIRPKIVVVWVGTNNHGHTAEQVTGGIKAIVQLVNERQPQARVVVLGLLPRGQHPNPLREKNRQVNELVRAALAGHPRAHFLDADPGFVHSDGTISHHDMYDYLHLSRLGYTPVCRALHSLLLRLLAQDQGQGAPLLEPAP
PAFAH2 FP inh: inhibitors of human PAFAH2; Q99487; recombinant PAFAH2, FP-rhodamine activity probe, fluorescence polarization; inhibition, % at 3.39 µM; 340,000 tested, 0.99% active;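 active = inhibition above the mean over all tested compounds plus 3 SD, cut at about 30% in these data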;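 also: inhibitors block probe labeling of enzyme so polarization drops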
Hits are given with their value; n = inactive; x = no result given.

SMILES | Apaf1 inhib | TDP2 inh | PAFAH1B2 FP inh | PAFAH1B3 FP inh | PAFAH2 FP inh
COC(=O)C1=C(c2cccc(OCc3ccccc3)c2)C[C@@H]2CC[C@H]1N2C(=O)NCc1ccccc1 | n | n | n | n | n
O=C(N/N=C/c1c(O)n(CCC2=CCCCC2)c(=S)[nH]c1=O)c1ccccc1 | n | n | 29 | n | n
Cn1cc(C(=O)OCC(=O)Nc2ccccc2)c2ccccc21 | n | n | n | n | 85
CN1c2ccc(Br)cc2[C@@H]2NCC[C@@H]2[C@@H]1CO | x | n | x | x | x
CN1C[C@H](O)[C@H]2C[C@@H]1c1ccccc1O2 | x | n | x | x | x
Cc1cc(C)cc(N2C(=O)NC(=O)/C(=C/c3cccn3-c3ccc(Cl)cc3)C2=O)c1 | n | n | 48 | n | 42
CCOC(=O)c1c(N)n(CCCOC(=O)c2ccco2)c2nc3ccccc3nc12 | 43 | n | n | n | n
CC(=O)C1(c2ccccc2)CCNCC1 | n | n | n | n | n
CN1C(=O)C(=Cc2ccc(Sc3ccccc3)o2)C(=O)N(C)C1=O | n | n | n | n | n
C[N+]1(C)C2CC[C@H]1CC(OC(=O)C(CO)c1ccccc1)C2 (stereo partly drawn) | n | n | n | n | n
O=C(O)C1(c2ccc(Cl)cc2)CCC1 | n | n | 46 | n | n
CN1CC[C@@]2(C)c3cc(O)ccc3N(C)C2O1 (stereo partly drawn) | 92 | x | n | n | n
C[N+]1(C)[C@@H]2CC[C@H]1CC(OC(=O)[C@@H](CO)c1ccccc1)C2 (stereo partly drawn) | 70 | n | n | n | n
Cc1cccc(N2C(=O)NC(=O)/C(=C\c3cccn3-c3ccc(Cl)cc3)C2=O)c1 | n | n | 74 | n | 54
NP(=O)(OCCCc1ccccc1)Oc1ccccc1 (stereo not drawn) | n | n | 62 | n | n
O=C1NC(=O)C(=Cc2ccc(-c3ccc(F)cc3O)o2)C(=O)N1 | n | n | 32 | n | n
O=c1[nH]c(O)c(/C=C2/C=CC(c3cc(Cl)ccc3Cl)=N2)c(=O)[nH]1 | n | n | 76 | 48 | n
O=C(N/N=C/c1c(O)n(Cc2ccc(F)cc2)c(=O)[nH]c1=O)c1ccccc1 | n | n | 35 | n | n
O=C(NC(CCC(O)CO)P(=O)(Oc1ccccc1)Oc1ccccc1)OCc1ccccc1 (stereo not drawn) | x | n | x | x | x
C=CCN(CC#CCO)Cc1ccc(OC)cc1OC | x | n | x | x | x
O=C1CCCN1C(=O)c1cncc(Br)c1 | n | n | 26 | n | n
CN(C)C1C(=O)C(C(N)=O)=C(O)C2(O)C(=O)C3=C(O)c4c(O)cccc4C(C)(O)C3C(O)C12 (stereo not drawn) | n | n | n | 26 | n
Cc1ccc2c(c1)=C/C(=C\c1c(O)[nH]c(=S)[nH]c1=O)C(=O)N=2 | n | x | x | x | x
CC(=O)NC(Cc1ccc(N(CCCl)CCCl)cc1)C(=O)NC(C(=O)O)C(C)C (stereo not drawn) | n | n | 25 | n | n
O=C1NC(=O)C(=Cc2ccc(-c3ccc(Cl)cc3)o2)C(=O)N1 | n | x | n | n | n
SMILES | Apaf1 inhib | TDP2 inh | PAFAH1B2 FP inh | PAFAH1B3 FP inh | PAFAH2 FP inh
N#CCC[C@@H]1CC[C@]2(CCCN(Cc3ccccn3)C2)O1 | x | n | x | x | x
O=C(NCCN1CCC2(CC1)C(=O)NCN2c1ccccc1)c1ccccc1F | x | n | x | x | x
Cc1cccc(N2C(=O)NC(=O)/C(=C\C=C\c3ccco3)C2=O)c1 | n | n | n | n | n
O=C(CN1C(=O)[C@@H](Cc2ccc(O)cc2)N=C(c2ccccc2)c2ccccc21)NC1CCCCC1 | x | n | x | x | x
Cc1cc(N2CCNC[C@H]2C)ccc1N1CC[C@H](O)C1 | x | n | x | x | x
CCCNC(=O)c1c(N)n(Cc2ccco2)c2nc3ccccc3nc12 | 40 | x | x | x | x
CC1[C@H]2Cc3ccc(O)cc3[C@]1(C)CCN2C (stereo partly drawn) | x | n | n | n | n
Cc1ccc2c(c1)=NC(=O)/C(=C/c1c(O)[nH]c(=O)[nH]c1=O)C=2 | n | n | 33 | n | n
Cn1c(=O)c2c(nc(N/N=C/c3c(O)n(C4CCCCC4)c(=S)[nH]c3=O)n2C)n(C)c1=O | n | n | 29 | n | n
O=C1NC(=O)C(=Cc2ccc(Sc3ccccc3)o2)C(=O)N1 | n | n | 29 | n | 33
CCC(C)/C=C(C)/C=C/C1=CC2=C(Cl)C(=O)C(C)(OC(C)=O)C(=O)C2=CO1 (stereo not drawn) | n | x | n | n | n
CC[C@H](C)/C=C(C)/C=C/C1=CC2=C(Cl)C(=O)[C@@](C)(OC(C)=O)C(=O)C2=CO1 | n | x | n | n | 45
